Assay results taken from ChEMBL document CHEMBL3232903, “New pyrazolobenzothiazine derivatives as hepatitis C virus NS5B polymerase palm site I inhibitors” (J Med Chem, 2014).
pEC50, pIC50: −log10 of the molar value.

Legend:
[1] = Induction of phospholipidosis in human Huh-9-13 cells assessed as multilamellar bodies formation at 90 uM by monodansylcadaverine staining; assay type: cell-based
Method in brief: (§1)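 Huh-9-13 cells seeded at 25.000 cells/dish in complete DMEM without G418 at 37 °C, 5% CO2. Next day, compound (90 μM) or DMSO added for 3 days. Then stained 30 min with monodansylcadaverine (50 μM; ex 340/em 530 nm), LipidTOX Red (1/1000; ex 577/em 609 nm) or Nile Red (2 μg/mL; yellow-gold at ex 552/em 636 nm). Imaged by confocal microscopy.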

[2] = tested on: Hepatitis C virus isolate HC-J4; test: Ratio of IC50 for HCV genotype 1b HC-J4 recombinant N-terminal histidine tagged C-terminal 21 aminoacids truncated NS5B polymerase M414T mutant at palm site 1 to HCV genotype 1b HC-J4 recombinant N-terminal histidine tagged C-terminal 21 aminoacids truncated wild type NS5B polymerase
Method in brief: (§2)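 Fold change is the mutant NS5BCΔ21 IC50 (M414T, M423T or P495L) divided by the wild-type IC50. Both were measured in a primer-dependent elongation assay, from two independent experiments in duplicate.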

[3] = Apparent permeability of the compound assessed as membrane retention after 5 hrs by PAMPA assay; assay type: physicochemical
Method in brief: (§3)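 PAMPA, gastrointestinal model. Donor 0.5 mM, diluted from 1 mM DMSO stock in phosphate buffer pH 7.4 (0.025 M). Filter coated with 1% w/v phosphatidylcholine in dodecane; acceptor 50% DMSO in buffer. Incubated 5 or 22 h at room temperature with gentle shaking. Both sides analysed by LC-UV at 254 nm, concentration from peak area. Papp in cm/s and % membrane retention calculated by equations; three plates on different days.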

Hepatitis C virus [4] = test: Antiviral activity against HCV genotype 1b I389luc-ubi-neo/NS3-3'/5.1 replicon infected in human Huh5-2 cells assessed as inhibition of virus replication by luciferase assay; assay type: functional, cell-based, Hepacivirus hominis; conditions: Huh-5-2
[5] = Induction of steatosis in human Huh-9-13 cells assessed as intracellular accumulation of neutral lipids at 90 uM by Nile Red staining; assay type: cell-based; method in brief: as §1
[6] = tested on: Hepatitis C virus isolate HC-J4; test: Ratio of IC50 for HCV genotype 1b HC-J4 recombinant N-terminal histidine tagged C-terminal 21 aminoacids truncated NS5B polymerase P495L mutant at thumb site 1 to HCV genotype 1b HC-J4 recombinant N-terminal histidine tagged C-terminal 21 aminoacids truncated wild type NS5B polymerase; method in brief: as §2
[7] = tested on: Hepatitis C virus isolate HC-J4; test: Inhibition of RNA-dependent RNA polymerase activity of HCV genotype 1b HC-J4 recombinant N-terminal histidine tagged C-terminal 21 aminoacids truncated NS5B polymerase at 50 uM after 1 hr by standard primer dependent elongation assay
Method in brief: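 Recombinant NS5BCΔ21 genotype 1b in a primer-dependent elongation assay. […] IC50 is the concentration halving enzyme activity in vitro; mean ± SD of two independent experiments in duplicate.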

[8] = biological target: RNA-directed RNA polymerase (Hepacivirus hominis, UniProt O39930, M423T); test: Inhibition of RNA-dependent RNA polymerase activity of HCV genotype 1b HC-J4 recombinant N-terminal histidine tagged C-terminal 21 aminoacids truncated NS5B polymerase M423T mutant at thumb site 2 after 1 hr by standard primer dependent elongation assay; parameters: species or system Hepatitis C virus isolate HC-J4
RNA-directed RNA polymerase (Hepacivirus hominis, UniProt O39930, M423T), sequence (O39930 entry or part of it M423T): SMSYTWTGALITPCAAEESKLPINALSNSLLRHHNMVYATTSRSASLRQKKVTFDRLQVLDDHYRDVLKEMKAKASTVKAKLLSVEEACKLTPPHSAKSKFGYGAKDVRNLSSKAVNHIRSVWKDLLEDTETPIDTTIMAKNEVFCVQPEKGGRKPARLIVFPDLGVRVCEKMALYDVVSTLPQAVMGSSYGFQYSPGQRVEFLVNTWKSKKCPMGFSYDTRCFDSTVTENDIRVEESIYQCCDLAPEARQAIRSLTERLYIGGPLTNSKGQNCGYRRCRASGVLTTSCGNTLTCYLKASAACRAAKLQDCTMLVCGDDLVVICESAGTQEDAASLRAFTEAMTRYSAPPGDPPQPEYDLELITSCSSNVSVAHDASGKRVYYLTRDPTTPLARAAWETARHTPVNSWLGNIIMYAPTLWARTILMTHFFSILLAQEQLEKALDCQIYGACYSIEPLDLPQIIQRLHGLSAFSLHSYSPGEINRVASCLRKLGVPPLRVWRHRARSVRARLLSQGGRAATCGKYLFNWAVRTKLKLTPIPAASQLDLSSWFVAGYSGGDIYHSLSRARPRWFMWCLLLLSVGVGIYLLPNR
Method in brief: (§4)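 Recombinant NS5BCΔ21 genotype 1b mutants, M414T, M423T and P495L, each run in a primer-dependent elongation assay as for wild-type enzyme. IC50 is the mean ± SD of two independent experiments in duplicate.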

[9] = Selectivity index, ratio of CC50 for human Huh5-2 cells to EC50 for HCV genotype 1b I389luc-ubi-neo/NS3-3'/5.1 replicon infected in human Huh5-2 cells; parameters: species or system Huh-5-2
[10] = Cytotoxicity against human Huh5-2 cells carrying HCV genotype 1b I389luc-ubi-neo/NS3-3'/5.1 replicon assessed as cell morphological changes after 72 hrs by microscopic analysis; assay type: cell-based; conditions: huh-5-2, 72 h
Method in brief: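 Huh-5-2 replicon cells examined by microscopy for changes in cell morphology after 72 h of compound treatment.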

[11] = Induction of steatosis in human Huh-9-13 cells assessed as increase in size of lipid droplets at 90 uM by LipidTOX red staining; assay type: cell-based; method in brief: as §1
[12] = Cytostatic activity against human Huh-9-13 cells carrying HCV genotype 1b I389luc-ubi-neo/NS3-3'/5.1 replicon assessed as reduction in metabolic activity after 72 hrs by MTS assay; assay type: ADME, cell-based
Method in brief: (§5)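 MTS assay measuring bioreduction to formazan, read as host-cell metabolism/proliferation in subgenomic genotype 1b replicon cells. It was run alongside RT-qPCR-based antiviral testing. Huh-9-13 replicon cells lack the luciferase reporter, carry different adaptive mutations and more HCV RNA than Huh-5-2. HuH6 replicon cells use a different host line from Huh-7 and have distinct adaptive mutations. CC50 is the concentration that halves MTS reduction.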

[13] = biological target: RNA-directed RNA polymerase (Hepacivirus hominis, UniProt O39930, M414T); test: Inhibition of RNA-dependent RNA polymerase activity of HCV genotype 1b HC-J4 recombinant N-terminal histidine tagged C-terminal 21 aminoacids truncated NS5B polymerase M414T mutant at palm site 1 after 1 hr by standard primer dependent elongation assay; parameters: species or system Hepatitis C virus isolate HC-J4; method in brief: as §4
RNA-directed RNA polymerase (Hepacivirus hominis, UniProt O39930, M414T), sequence (O39930 entry or part of it M414T): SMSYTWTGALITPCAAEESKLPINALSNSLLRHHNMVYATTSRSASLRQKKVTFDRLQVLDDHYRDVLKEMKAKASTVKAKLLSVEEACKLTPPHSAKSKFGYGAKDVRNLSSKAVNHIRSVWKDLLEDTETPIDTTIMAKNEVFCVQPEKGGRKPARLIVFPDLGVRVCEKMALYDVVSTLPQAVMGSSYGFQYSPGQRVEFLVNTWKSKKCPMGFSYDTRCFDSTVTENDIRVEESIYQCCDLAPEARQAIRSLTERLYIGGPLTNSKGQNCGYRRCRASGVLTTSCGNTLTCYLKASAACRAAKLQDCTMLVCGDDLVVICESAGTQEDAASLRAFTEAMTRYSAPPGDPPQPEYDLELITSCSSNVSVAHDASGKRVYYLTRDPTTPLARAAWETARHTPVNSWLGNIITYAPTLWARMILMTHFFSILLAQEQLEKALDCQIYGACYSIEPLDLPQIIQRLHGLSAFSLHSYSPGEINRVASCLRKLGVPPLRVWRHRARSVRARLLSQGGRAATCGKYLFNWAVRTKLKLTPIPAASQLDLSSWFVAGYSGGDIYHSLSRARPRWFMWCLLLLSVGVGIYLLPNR

Hepatitis C virus [14] = test: Antiviral activity against HCV genotype 1b […] replicon infected in human Huh9-13 cells assessed as decrease in replicon RNA content by RT-qPCR analysis; assay type: functional, cell-based, Hepacivirus hominis
Method in brief: (§6)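 Subgenomic genotype 1b HCV replicon cells: Huh-9-13 (Huh-7 background, no luciferase reporter) and HuH6 (different adaptive mutations). EC50 from decrease in replicon RNA measured by RT-qPCR. Host-cell proliferation and metabolism checked in parallel by MTS assay.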

[15] = Cytostatic activity against human Huh6 cells carrying HCV genotype 1b I389luc-ubi-neo/NS3-3'/5.1 replicon assessed as reduction in metabolic activity after 72 hrs by MTS assay; assay type: ADME, cell-based; method in brief: as §5
[16] = Apparent permeability of the compound after 22 hrs by PAMPA-GI model analysis; assay type: physicochemical; method in brief: as §3
[17] = Apparent permeability of the compound assessed as membrane retention after 22 hrs by PAMPA assay; assay type: physicochemical; method in brief: as §3
[18] = Lipophilicity, log P of the compound by shake flask method; assay type: physicochemical; conditions: octanol/water
Method in brief: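 Shake flask: compound dissolved in octanol, then 2.5 mL octanol with 2.5 mL water, sealed and agitated, 10 h to equilibrium. Each phase analysed by HPLC (C18, 50% ACN/50% H2O, 0.8 mL/min, UV).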

[19] = Inhibition of RNA-dependent RNA polymerase activity of HCV genotype 1b HC-J4 recombinant N-terminal histidine tagged C-terminal 21 aminoacids truncated NS5B polymerase after 1 hr by standard primer dependent elongation assay; parameters: species or system Hepatitis C virus isolate HC-J4
Method in brief: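 Recombinant NS5BCΔ21 genotype 1b in a primer-dependent elongation assay. IC50 is the concentration halving enzyme activity in vitro; mean ± SD of two independent experiments in duplicate.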

[20] = Apparent permeability of the compound after 5 hrs by PAMPA-GI model analysis; assay type: physicochemical; method in brief: as §3
[21] = biological target: RNA-directed RNA polymerase (Hepacivirus hominis, UniProt O39930, P495L); test: Inhibition of RNA-dependent RNA polymerase activity of HCV genotype 1b HC-J4 recombinant N-terminal histidine tagged C-terminal 21 aminoacids truncated NS5B polymerase P495L mutant at thumb site 1 after 1 hr by standard primer dependent elongation assay; parameters: species or system Hepatitis C virus isolate HC-J4; method in brief: as §4
RNA-directed RNA polymerase (Hepacivirus hominis, UniProt O39930, P495L), sequence (O39930 entry or part of it P495L): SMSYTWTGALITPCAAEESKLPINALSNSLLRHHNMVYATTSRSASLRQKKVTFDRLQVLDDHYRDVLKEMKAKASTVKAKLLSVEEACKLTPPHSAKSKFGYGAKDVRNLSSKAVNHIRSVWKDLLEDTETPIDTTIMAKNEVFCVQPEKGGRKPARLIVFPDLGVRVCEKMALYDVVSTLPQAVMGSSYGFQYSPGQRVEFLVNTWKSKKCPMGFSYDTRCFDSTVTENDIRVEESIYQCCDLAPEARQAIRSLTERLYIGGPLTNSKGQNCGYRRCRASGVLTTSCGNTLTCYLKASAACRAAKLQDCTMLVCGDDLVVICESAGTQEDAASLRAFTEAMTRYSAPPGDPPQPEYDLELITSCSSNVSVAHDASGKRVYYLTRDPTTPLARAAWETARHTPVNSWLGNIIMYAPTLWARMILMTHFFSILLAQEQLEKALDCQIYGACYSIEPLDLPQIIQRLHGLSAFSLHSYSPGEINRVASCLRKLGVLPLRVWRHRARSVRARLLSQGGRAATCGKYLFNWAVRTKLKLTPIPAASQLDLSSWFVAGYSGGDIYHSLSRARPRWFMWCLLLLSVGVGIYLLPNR

[22] = tested on: Hepatitis C virus isolate HC-J4; test: Ratio of IC50 for HCV genotype 1b HC-J4 recombinant N-terminal histidine tagged C-terminal 21 aminoacids truncated NS5B polymerase M423T mutant at thumb site 2 to HCV genotype 1b HC-J4 recombinant N-terminal histidine tagged C-terminal 21 aminoacids truncated wild type NS5B polymerase; method in brief: as §2
Hepatitis C virus [23] = test: Antiviral activity against HCV genotype 1b I389luc-ubi-neo/NS3-3'/5.1 replicon infected in human Huh6 cells assessed as decrease in replicon RNA content by RT-qPCR analysis; assay type: functional, cell-based, Hepacivirus hominis; conditions: HuH-6; method in brief: as §6
[24] = Metabolic stability of the compound in human liver microsomes assessed as unmodified compound remaining after 60 mins; assay type: ADME; conditions: read-out: Stability
Method in brief: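 Compound at 50 μM final (DMSO ≤2%) incubated 60 min at 37 °C with human liver microsomal protein (0.2 mg/mL) and an NADPH-generating system in 125 mM phosphate buffer, pH 7.4. Unmodified parent was quantified by LC–MS and reported as percentage remaining.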

[25] = Cytostatic activity against human Huh5-2 cells carrying HCV genotype 1b I389luc-ubi-neo/NS3-3'/5.1 replicon assessed as reduction in metabolic activity after 72 hrs by MTS assay; assay type: ADME, cell-based, Huh-5-2; conditions: huh-5-2, 72 h
Method in brief: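 Replicon-bearing Huh-5-2 cells run in parallel with the antiviral read-out; CC50 is the concentration halving MTS bioreduction to formazan, taken as the antimetabolic effect on host cells; mean ± SD from at least three dose–response curves.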

CN1c2c(C(=O)Nc3ccc(NS(C)(=O)=O)cc3)nn(-c3cccc(Cl)c3)c2-c2ccccc2S1(=O)=O
Activity [1]: Non-toxic
Ratio IC50 [2]: 29.7
R% [3]: 7.3%
pEC50 (Hepatitis C virus [4]): 5.01
EC90 (Hepatitis C virus [4]): 41 µM
Activity [5]: Toxic
Ratio IC50 [6]: 1.2
inhibition [7]: > 50%
pIC50 [8]: 5.03
Ratio CC50/EC50 [9]: >18
Activity [10]: Toxic
Activity [11]: Toxic
CC50 [12]: > 90 µM
pIC50 [13]: 3.89
pEC50 (Hepatitis C virus [14]): 5.12
CC50 at 72 h [15]: > 90 µM
Papp [16]: 4.2 ×10⁻⁶ cm/s
R% [17]: 3.2%
logP [18]: 2.11
pIC50 [19]: 5.37
Papp [20]: 2.3 ×10⁻⁶ cm/s
pIC50 [21]: 5.29
Ratio IC50 [22]: 2.2
pEC50 (Hepatitis C virus [23]): 4.85
remaining at 1 h [24]: 99.9%
CC50 [25]: > 179 µM
